We go through 4 compounds from ChEMBL document CHEMBL1240364, “Ex vivo comparison of microbicide efficacies for preventing HIV-1 genomic integration in intraepithelial vaginal cells” (Antimicrob Agents Chemother, 2010).

The subject of assay [1] is Human immunodeficiency virus 1. As to the kind of experiment: Antiviral activity against HIV1 isolate M1 infected in human vaginal intraepithelial cells assessed as decrease in viral genomic integration at 1 uM after 48 hrs by multiplex PCR assay. Details: scale not given: the % may be the effect or the level left. The assay is classed as functional. An outline of the steps: (§1)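 Vaginal epithelial sheets from two donors, EDTA-isolated and calcium-replenished, were preincubated with compound and then spinoculated with 100 ng/ml Gag p24 of primary mucosal isolate HIV-1M1 for 2 h at 1,200 × g. After 48 h culture, integration was measured by multiplex Alu-LTR/β-actin nested real-time PCR and expressed relative to untreated infection.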

Assay [2] concerns Human immunodeficiency virus 1. As to the kind of experiment: Antiviral activity against HIV1 JRCSF infected in human vaginal intraepithelial cells assessed as decrease in viral genomic integration at 30 uM by multiplex PCR assay. Details: scale not given: the % may be the effect or the level left. The assay is classed as functional, JRCSF ISOLATE. An outline of the steps:
(§2)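 EDTA-separated vaginal epithelial sheets, calcium-replenished, pretreated 1 h with a single compound concentration, then spinoculated with 100 ng/ml Gag p24 HIV-1JRCSF (2 h, 1,200 × g) and cultured 48 h at 37°C. Integrated DNA measured by Alu-LTR nested real-time PCR against an ACH-2 standard curve, with β-actin normalization run either in separate wells (singleplex) or in the same wells (multiplex). Quadruplicate PCRs; integration relative to untreated infection.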

Assay [3] has as its system Human immunodeficiency virus 1. As to the kind of experiment: Antiviral activity against HIV1 JRCSF infected in human vaginal epithelium assessed as inhibition of viral genomic integration by titration assay. The assay is classed as functional. To be noted: for IC50: Human immunodeficiency virus 1, JRCSF ISOLATE; for Activity: JRCSF ISOLATE. Put shortly:
(§3)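 Vaginal epithelial sheets separated from stroma with 5 mM EDTA overnight at 4°C, replenished 1 h with 5 mM CaCl2. Pretreated with compound titrations for 1 h, then spinoculated with 100 ng/ml Gag p24 HIV-1JRCSF for 2 h at 1,200 × g. Sheets washed and cultured 2–3 days at 37°C. Emigrated cells and sheets pooled; Alu-LTR nested real-time PCR run in quadruplicate. Integration expressed relative to untreated infection; IC50 by nonlinear regression.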

For assay [4], the system named is Human immunodeficiency virus 1. As to the kind of experiment: Antiviral activity against HIV1 JRCSF infected in human vaginal intraepithelial cells assessed as viral genomic integration relative to control at 30 uM by singleplex PCR assay. To be noted: Human immunodeficiency virus 1, JRCSF ISOLATE.
Assay [5] has as its system Human immunodeficiency virus 1. As to the kind of experiment: Antiviral activity against HIV1 JRCSF infected in human vaginal intraepithelial cells assessed as decrease in viral genomic integration at 1 uM by singleplex PCR assay. The assay is classed as functional, JRCSF ISOLATE. Also noted: scale not given: the % may be the effect or the level left. Put shortly: as §2

In assay [6] the test system is Human immunodeficiency virus 1. As to the kind of experiment: Antiviral activity against HIV1 JRCSF infected in human vaginal intraepithelial cells assessed as viral genomic integration relative to control at 1 uM by singleplex PCR assay. To be noted: Human immunodeficiency virus 1, JRCSF ISOLATE.
The test system of assay [7] is Human immunodeficiency virus 1. As to the kind of experiment: Antiviral activity against HIV1 JRCSF infected in human vaginal intraepithelial cells assessed as viral genomic integration relative to control at 0.223 uM by singleplex PCR assay. To be noted: Human immunodeficiency virus 1, JRCSF ISOLATE.
The test system of assay [8] is Human immunodeficiency virus 1. As to the kind of experiment: Antiviral activity against HIV1 JRCSF infected in human intraepithelial leukocytes assessed as decrease viral integration at 0.1 ug/ml by titration assay. Also noted: scale not given: the % may be the effect or the level left. The assay is classed as functional, JRCSF ISOLATE. An outline of the steps:
as §3

For assay [9], the system named is Human immunodeficiency virus 1. As to the kind of experiment: Antiviral activity against HIV1 JRCSF infected in human vaginal intraepithelial cells assessed as decrease in viral genomic integration at 0.223 uM by multiplex PCR assay. The assay is classed as functional, JRCSF ISOLATE. Also noted: scale not given: the % may be the effect or the level left. An outline of the steps: as §2

Assay [10] concerns Human immunodeficiency virus 1. As to the kind of experiment: Antiviral activity against HIV1 JRCSF infected in human vaginal epithelium leukocytes assessed as inhibition of viral genomic integration by titration assay. The assay is classed as functional, cell-based. To be noted: JRCSF ISOLATE. An outline of the steps:
as §3

Assay [11] concerns Human immunodeficiency virus 1. As to the kind of experiment: Antiviral activity against HIV1 JRCSF infected in human vaginal epithelium mucosa assessed as decrease viral integration at 10 ng/ml by titration assay. The assay is classed as functional. The conditions noted are these: Human immunodeficiency virus 1, JRCSF ISOLATE. An outline of the steps: as §3
Assay [12] deals with Human immunodeficiency virus 1. As to the kind of experiment: Antiviral activity against HIV1 JRCSF infected in PHA-activated human T cells assessed as inhibition of viral genomic integration by titration assay. The assay is classed as functional, cell-based. To be noted: T-cell. An outline of the steps: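 PBMC from two blood donors activated 2 days with 0.4 μg/ml PHA; 100,000 lymphoblasts per well pretreated in duplicate with a concentration series for 1 h at room temperature, infected with 200 ng/ml Gag p24 HIV-1JRCSF for 2 h, washed, cultured 48 h at 37°C in medium with 50 U/ml IL-2. Integrated DNA measured by Alu-LTR nested real-time PCR; IC50 from nonlinear regression.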

The subject of assay [13] is Human immunodeficiency virus 1. As to the kind of experiment: Antiviral activity against HIV1 JRCSF infected in human intraepithelial leukocytes assessed as decrease viral integration at 0.5 ug/ml by titration assay. The assay is classed as functional, JRCSF ISOLATE. Details: scale not given: the % may be the effect or the level left. An outline of the steps: as §3

Assay [14] concerns Human immunodeficiency virus 1. As to the kind of experiment: Antiviral activity against HIV1 isolate M1 infected in human vaginal intraepithelial cells assessed as decrease in viral genomic integration at 0.223 uM after 48 hrs by multiplex PCR assay. The assay is classed as functional. Details: scale not given: the % may be the effect or the level left. Put shortly:
as §1

In the case of `Cc1ccc(-c2ccc3c(c2)C=C(C(=O)Nc2ccc(C[N+](C)(C)C4CCOCC4)cc2)CCC3)cc1.[Cl-]`, the Activity in assay [1] was below 2%; in [2], 8.6%; in [3] it was “Dose-dependent effect”. The IC50 in assay [3] is 5.84 nM. Also, in [4], the level, % of control at 30 µM was found to be 10%.
With `[N-]=[N+]=NCc1cccc(C(=O)/C=C(\O)C(=O)O)c1`, the Activity in assay [5] was found to be 8.4%. Further, in assay [3], the IC50 turned out to be 190 nM and the Activity entry is “Dose-dependent effect”.
For the compound `c1cc(CN2CCCNCCNCCCNCC2)ccc1CN1CCCNCCNCCCNCC1` [PLERIXAFOR], the Activity in assay [1] was 117%. For the same compound, the level, % of control at 1 µM in [6] worked out at 177%.
Take enfuvirtide: the level, % of control at 0.223 µM in assay [7] is 8%. Also, the Activity was 1.92% in assay [8]; 6% in [9]; “Dose-dependent effect” in [10]; “Dose-dependent effect” in assay [12] (JRCSF ISOLATE); 30.4% in assay [13]; below 2% in [14]. The inhibition at 0.01 µg/mL in assay [11] is above 80%. For the same compound, in [12] (Human immunodeficiency virus 1, JRCSF ISOLATE), the IC50 worked out at 7.57 nM.

A word on the IC50: it is the concentration that inhibits the measured activity by half. The term inhibition denotes the relative decrease from the control value, in per cent.
